Experimental data published in ChEMBL document CHEMBL4334542, “Antimalarial N 1,N 3-Dialkyldioxonaphthoimidazoliums: Synthesis, Biological Activity, and Structure-activity Relationships” (ACS Med Chem Lett, 2020).
pIC50: −log10 of the molar value. Activity calls are given as the source filed them. The rule behind the calls is not given here.

What was measured:
CHO-K1 = experiment: Cytotoxicity against CHOK1 cells assessed as reduction in cell viability incubated for 48 hrs by CellTiter 96 aqueous one solution assay; assay type: cell-based; conditions: Cricetulus griseus, CHO-K1, 48 h
Outline: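 Cell growth measured by a tetrazolium dye assay. IC50 is the concentration reducing growth by 50% relative to untreated cultures; mean ± SD of n = 3 separate determinations.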

Plasmodium falciparum [1] = experiment: Antimalarial activity against asexual stage of Plasmodium falciparum 3D7 infected in erythrocytes assessed as reduction in parasite growth incubated for 48 hrs under hypoxic condition by Hoechst 33342 staining based flow cytometry; assay type: functional, organism-based; conditions: 3D7, 48 h
Outline: (§1)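 Asexual Dd2 and 3D7 parasites in erythrocytes; DNA content of infected cells measured by Hoechst 33342 staining and FACS. IC50 is the concentration giving 50% of the net fluorescence of untreated control cultures; mean ± SD of n = 3 separate determinations.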

Plasmodium falciparum [2] = experiment: Antimalarial activity against asexual stage of Plasmodium falciparum Dd2 infected in erythrocytes assessed as reduction in parasite growth incubated for 48 hrs under hypoxic condition by Hoechst 33342 staining based flow cytometry; assay type: functional, organism-based; conditions: Dd2, 48 h; outline: as §1
Plasmodium falciparum [3] = experiment: Antimalarial activity against Plasmodium falciparum NF54 late gametocytes transfected with luciferase gene incubated for 48 hrs by luciferase reporter gene assay; assay type: functional, organism-based; conditions: NF54, 48 h
Outline: (§2)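 Gametocytes of NF54-Pfs16-GFP-Luc, early (>95% stage II/III) or late (>90% stage IV/V); luciferase read-out. IC50 is the concentration giving 50% reduction of luminescence; mean ± SEM of n = 3 independent biological replicates.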

Plasmodium falciparum [4] = experiment: Antimalarial activity against asexual stage of Plasmodium falciparum NF54 assessed as reduction in parasite growth incubated for 96 hrs by SYBR Green I dye-based fluorescence assay; assay type: functional, organism-based; conditions: NF54, 96 h
Outline: (§3)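 Asexual NF54, K1 and W2 parasites; proliferation read as SYBR Green I fluorescence. IC50 is the concentration giving 50% of the net SYBR Green I fluorescence of untreated control cultures; mean ± SEM of n = 3 independent biological replicates.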

Plasmodium falciparum [5] = experiment: Antimalarial activity against Plasmodium falciparum NF54 early gametocytes transfected with luciferase gene incubated for 48 hrs by luciferase reporter gene assay; assay type: functional, organism-based; conditions: NF54, 48 h; outline: as §2
Plasmodium falciparum [6] = experiment: Antimalarial activity against asexual stage of Plasmodium falciparum W2 assessed as reduction in parasite growth incubated for 96 hrs by SYBR Green I dye-based fluorescence assay; assay type: functional, organism-based; conditions: W2, 96 h
Plasmodium falciparum [7] = experiment: Antimalarial activity against asexual stage of Plasmodium falciparum K1 assessed as reduction in parasite growth incubated for 96 hrs by SYBR Green I dye-based fluorescence assay; assay type: functional, organism-based; conditions: K1, 96 h; outline: as §3
Plasmodium falciparum [8] = experiment: Antimalarial activity against asexual stage of Plasmodium falciparum NF54 assessed as reduction in parasite growth at 1 uM incubated for 96 hrs by SYBR Green I dye-based fluorescence assay relative to control; assay type: functional; parameters: scale not given: the % may be the effect or the level left
[9] = Redox cycling activity of the compound […] measured after 45 mins by phenol red reagent based horseradish peroxidase coupled assay
Outline: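 Redox cycling EC50 determined by the phenol red horseradish peroxidase assay.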

Plasmodium falciparum [10] = experiment: Antimalarial activity against Plasmodium falciparum K1 incubated for 48 hrs by [3H]-hypoxanthine incorporation assay; assay type: functional, organism-based
Plasmodium falciparum [11] = experiment: Antimalarial activity against Plasmodium falciparum TM90C2B incubated for 48 hrs by [3H]-hypoxanthine incorporation assay; assay type: functional, organism-based
Plasmodium falciparum [12] = experiment: Antimalarial activity against Plasmodium falciparum NF54 incubated for 48 hrs by [3H]-hypoxanthine incorporation assay; assay type: functional, organism-based

CCCC[n+]1c2c(n(C)c1C)C(=O)c1ccccc1C2=O
pIC50 (CHO-K1): 4.88 | pIC50 (Plasmodium falciparum [1]): 8.37 | pIC50 (Plasmodium falciparum [2]): 7.85

CC[n+]1c2c(n(CC(C)C)c1C)C(=O)c1ccccc1C2=O
pIC50 (Plasmodium falciparum [3]): 5.99 | pIC50 (Plasmodium falciparum [4]): 8.79 | pIC50 (Plasmodium falciparum [5]): 7.48 | pIC50 (Plasmodium falciparum [6]): 8.79 | pIC50 (Plasmodium falciparum [7]): 8.51

CCCCn1c(C)nc2c1C(=O)c1ccccc1C2=O
Activity (Plasmodium falciparum [8]): <=50% | Activity [9]: inactive

CCn1c(C)nc2c1C(=O)c1ccccc1C2=O
Activity (Plasmodium falciparum [8]): <=50% | Activity [9]: inactive

CCCn1c2c([n+](C3CC3)c1C)C(=O)c1ccccc1C2=O
pIC50 (CHO-K1): 5.26 | pIC50 (Plasmodium falciparum [1]): 6.48 | pIC50 (Plasmodium falciparum [2]): 7.68

CCCCn1c2c([n+](CCCC)c1C)C(=O)c1ccccc1C2=O
pIC50 (CHO-K1): 4.52 | pIC50 (Plasmodium falciparum [1]): 7.30 | pIC50 (Plasmodium falciparum [2]): 7.36

Cc1n(CC(C)C)c2c([n+]1C1CC1)C(=O)c1ccccc1C2=O
pIC50 (Plasmodium falciparum [3]): 6.08 | pIC50 (Plasmodium falciparum [4]): 8.40 | pIC50 (Plasmodium falciparum [5]): 6.86 | pIC50 (Plasmodium falciparum [6]): 8.59 | pIC50 (Plasmodium falciparum [7]): 8.23

CCCn1c2c([n+](C(C)C)c1C)C(=O)c1ccccc1C2=O
pIC50 (CHO-K1): 4.57 | pIC50 (Plasmodium falciparum [3]): 6.25 | pIC50 (Plasmodium falciparum [4]): 8.64 | pIC50 (Plasmodium falciparum [10]): 8.68 | pIC50 (Plasmodium falciparum [11]): 8.74 | pIC50 (Plasmodium falciparum [5]): 6.79 | pIC50 (Plasmodium falciparum [1]): 8.40 | pIC50 (Plasmodium falciparum [2]): 8.10 | pIC50 (Plasmodium falciparum [6]): 8.66 | pIC50 (Plasmodium falciparum [7]): 8.51 | pIC50 (Plasmodium falciparum [12]): 9.00 | Activity [9]: Active

CC1=CC(=O)c2ccccc2C1=O [MENADIONE]
Activity (Plasmodium falciparum [8]): 20 - 40%

CCCCn1c2c([n+](C3CC3)c1C)C(=O)c1ccccc1C2=O
pIC50 (CHO-K1): 5.00 | pIC50 (Plasmodium falciparum [1]): 6.74 | pIC50 (Plasmodium falciparum [2]): 7.68

CCC[n+]1c2c(n(C)c1C)C(=O)c1ccccc1C2=O
pIC50 (CHO-K1): 5.41 | pIC50 (Plasmodium falciparum [1]): 8.32 | pIC50 (Plasmodium falciparum [2]): 7.84

Cc1n(CC(C)C)c2c([n+]1C(C)C)C(=O)c1ccccc1C2=O
pIC50 (Plasmodium falciparum [3]): 6.16 | pIC50 (Plasmodium falciparum [4]): 8.63 | pIC50 (Plasmodium falciparum [5]): 6.64 | pIC50 (Plasmodium falciparum [6]): 8.71 | pIC50 (Plasmodium falciparum [7]): 8.37

CCCC[n+]1c2c(n(C(C)C)c1C)C(=O)c1ccccc1C2=O
pIC50 (CHO-K1): 4.10 | pIC50 (Plasmodium falciparum [1]): 7.94 | pIC50 (Plasmodium falciparum [2]): 7.83

Cc1n(CC(C)C)c2c([n+]1C)C(=O)c1ccccc1C2=O
pIC50 (Plasmodium falciparum [3]): 5.96 | pIC50 (Plasmodium falciparum [4]): 8.72 | pIC50 (Plasmodium falciparum [5]): 7.39 | pIC50 (Plasmodium falciparum [6]): 8.73 | pIC50 (Plasmodium falciparum [7]): 8.47

CCCCCC[n+]1c2c(n(CC(C)C)c1C)C(=O)c1ccccc1C2=O
pIC50 (Plasmodium falciparum [3]): 6.26 | pIC50 (Plasmodium falciparum [4]): 8.21 | pIC50 (Plasmodium falciparum [5]): 6.84 | pIC50 (Plasmodium falciparum [6]): 8.28 | pIC50 (Plasmodium falciparum [7]): 8.00

Cc1n(C)c2c([n+]1C(C)C)C(=O)c1ccccc1C2=O
pIC50 (CHO-K1): 5.33 | pIC50 (Plasmodium falciparum [1]): 8.32 | pIC50 (Plasmodium falciparum [2]): 7.79

CC[n+]1c2c(n(C(C)C)c1C)C(=O)c1ccccc1C2=O
pIC50 (CHO-K1): 4.82 | pIC50 (Plasmodium falciparum [1]): 7.21 | pIC50 (Plasmodium falciparum [2]): 7.93

CCCn1c2c([n+](CCC)c1C)C(=O)c1ccccc1C2=O
pIC50 (CHO-K1): 4.79 | pIC50 (Plasmodium falciparum [1]): 7.57 | pIC50 (Plasmodium falciparum [2]): 7.95

CCCCCCCC[n+]1c2c(n(CC(C)C)c1C)C(=O)c1ccccc1C2=O
pIC50 (Plasmodium falciparum [3]): 6.79 | pIC50 (Plasmodium falciparum [4]): 8.36 | pIC50 (Plasmodium falciparum [5]): 7.41 | pIC50 (Plasmodium falciparum [6]): 8.44 | pIC50 (Plasmodium falciparum [7]): 8.08

Cc1nc2c(n1C)C(=O)c1ccccc1C2=O
Activity (Plasmodium falciparum [8]): <=50% | Activity [9]: inactive

CN(C)c1ccc2nc3ccc(N(C)C)cc3[s+]c2c1 [METHYLENE BLUE ANHYDROUS]
pIC50 (Plasmodium falciparum [3]): 6.84 | pIC50 (Plasmodium falciparum [5]): 7.02

CCCCCCCCCCCC[n+]1c2c(n(CC(C)C)c1C)C(=O)c1ccccc1C2=O
pIC50 (Plasmodium falciparum [3]): 6.76 | pIC50 (Plasmodium falciparum [4]): 8.37 | pIC50 (Plasmodium falciparum [5]): 6.44 | pIC50 (Plasmodium falciparum [6]): 8.26 | pIC50 (Plasmodium falciparum [7]): 7.95

CCn1c2c([n+](C3CC3)c1C)C(=O)c1ccccc1C2=O
pIC50 (CHO-K1): 5.18 | pIC50 (Plasmodium falciparum [1]): 7.18 | pIC50 (Plasmodium falciparum [2]): 7.46

Cc1n(C(C)C)c2c([n+]1C1CC1)C(=O)c1ccccc1C2=O
pIC50 (CHO-K1): 4.84 | pIC50 (Plasmodium falciparum [1]): 7.80 | pIC50 (Plasmodium falciparum [2]): 7.60

C[C@H]1[C@H](OC(=O)CCC(=O)O)O[C@@H]2O[C@@]3(C)CC[C@H]4[C@H](C)CC[C@@H]1[C@@]24OO3 [ARTESUNATE]
pIC50 (Plasmodium falciparum [3]): 6.59 | pIC50 (Plasmodium falciparum [4]): 8.52 | pIC50 (Plasmodium falciparum [10]): 8.85 | pIC50 (Plasmodium falciparum [11]): 8.57 | pIC50 (Plasmodium falciparum [5]): 7.20 | pIC50 (Plasmodium falciparum [1]): 7.64 | pIC50 (Plasmodium falciparum [2]): 7.88 | pIC50 (Plasmodium falciparum [7]): 8.49 | pIC50 (Plasmodium falciparum [12]): 8.49

CCCCCCCCCC[n+]1c2c(n(CC(C)C)c1C)C(=O)c1ccccc1C2=O
pIC50 (Plasmodium falciparum [3]): 6.63 | pIC50 (Plasmodium falciparum [4]): 8.30 | pIC50 (Plasmodium falciparum [5]): 6.43 | pIC50 (Plasmodium falciparum [6]): 8.21 | pIC50 (Plasmodium falciparum [7]): 7.88

CC[n+]1c2c(n(C)c1C)C(=O)c1ccccc1C2=O
pIC50 (CHO-K1): 5.44 | pIC50 (Plasmodium falciparum [1]): 8.08 | pIC50 (Plasmodium falciparum [2]): 7.70

CCCC[n+]1c2c(n(CC(C)C)c1C)C(=O)c1ccccc1C2=O
pIC50 (Plasmodium falciparum [3]): 6.56 | pIC50 (Plasmodium falciparum [4]): 8.14 | pIC50 (Plasmodium falciparum [5]): 6.74 | pIC50 (Plasmodium falciparum [6]): 8.29 | pIC50 (Plasmodium falciparum [7]): 8.01

Cc1nc2c(n1C(C)C)C(=O)c1ccccc1C2=O
Activity (Plasmodium falciparum [8]): <=50% | Activity [9]: inactive

CCn1c2c([n+](CC)c1C)C(=O)c1ccccc1C2=O
pIC50 (CHO-K1): 4.83 | pIC50 (Plasmodium falciparum [1]): 8.22 | pIC50 (Plasmodium falciparum [2]): 7.72

CCCn1c(C)nc2c1C(=O)c1ccccc1C2=O
Activity (Plasmodium falciparum [8]): <=50% | Activity [9]: inactive

Cc1n(C2CC2)c2c([n+]1C1CC1)C(=O)c1ccccc1C2=O
pIC50 (CHO-K1): 4.37 | pIC50 (Plasmodium falciparum [1]): 7.38 | pIC50 (Plasmodium falciparum [2]): 7.41

CCCC[n+]1c2c(n(CCC)c1C)C(=O)c1ccccc1C2=O
pIC50 (CHO-K1): 4.57 | pIC50 (Plasmodium falciparum [1]): 7.73 | pIC50 (Plasmodium falciparum [2]): 7.68

CCC[n+]1c2c(n(CC(C)C)c1C)C(=O)c1ccccc1C2=O
pIC50 (Plasmodium falciparum [3]): 6.07 | pIC50 (Plasmodium falciparum [4]): 8.53 | pIC50 (Plasmodium falciparum [5]): 6.57 | pIC50 (Plasmodium falciparum [6]): 8.67 | pIC50 (Plasmodium falciparum [7]): 8.35

COCC[n+]1c2c(n(Cc3cnccn3)c1C)C(=O)c1ccccc1C2=O [SEPANTRONIUM BROMIDE]
pIC50 (Plasmodium falciparum [1]): 7.41 | pIC50 (Plasmodium falciparum [2]): 7.34

Cc1n(C)c2c([n+]1C)C(=O)c1ccccc1C2=O
pIC50 (CHO-K1): 5.24 | pIC50 (Plasmodium falciparum [1]): 7.65 | pIC50 (Plasmodium falciparum [2]): 7.58

Cc1n(CC(C)C)c2c([n+]1CC(C)C)C(=O)c1ccccc1C2=O
pIC50 (Plasmodium falciparum [3]): 6.09 | pIC50 (Plasmodium falciparum [4]): 8.04 | pIC50 (Plasmodium falciparum [5]): 6.47 | pIC50 (Plasmodium falciparum [6]): 8.24 | pIC50 (Plasmodium falciparum [7]): 7.90

Cc1n(C)c2c([n+]1C1CC1)C(=O)c1ccccc1C2=O
pIC50 (CHO-K1): 5.51 | pIC50 (Plasmodium falciparum [1]): 7.59 | pIC50 (Plasmodium falciparum [2]): 7.52

O=C1C(O)=C([C@H]2CC[C@H](c3ccc(Cl)cc3)CC2)C(=O)c2ccccc21 [ATOVAQUONE]
pIC50 (Plasmodium falciparum [10]): 9.30 | pIC50 (Plasmodium falciparum [11]): 4.94 | pIC50 (Plasmodium falciparum [1]): 8.55 | pIC50 (Plasmodium falciparum [2]): 8.60 | pIC50 (Plasmodium falciparum [12]): 9.40

O=C1C=CC(=O)C=C1 [BENZOQUINONE]
Activity (Plasmodium falciparum [8]): 20 - 40%
